In the library only some 2.5% were active in any assay of this set; here they are far more common.
ABHD5-PLIN5 inh – ABHD5-PLIN5 interaction inhibitors, primary screen, cell lysate, split luciferase complementation, luminescence. Perilipin-5 (Homo sapiens) + 1-acylglycerol-3-phosphate O-acyltransferase ABHD5 (Homo …. Split G. princeps luciferase complementation, 4 h. inhibition, % at 4 µM. actives 0.78% (n = 360,000);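 active = inhibition above the mean inhibition across every tested compound plus 3 SD, cut at about 22% in these data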;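 also: 0% = DMSO only wells and the 100% control is not disclosed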
GRK2 aptamer HTS – compounds blocking aptamer binding on GRK2 – biochemical, human GRK2, bead flow cytometry, HTS, primary screen; FAM-aptamer displacement from GRK2; inhibition of aptamer binding, % at 10 µM; actives 0.59% (n = 330,000); AID 488847, 2010;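 active = inhibition of aptamer binding above 40%, roughly 3 SD of noise, on plates passing a quality check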;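 also: median bead fluorescence of bound FAM aptamer so fluorescent compounds give negative values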
Target sequence (P25098 whole entry, looked up): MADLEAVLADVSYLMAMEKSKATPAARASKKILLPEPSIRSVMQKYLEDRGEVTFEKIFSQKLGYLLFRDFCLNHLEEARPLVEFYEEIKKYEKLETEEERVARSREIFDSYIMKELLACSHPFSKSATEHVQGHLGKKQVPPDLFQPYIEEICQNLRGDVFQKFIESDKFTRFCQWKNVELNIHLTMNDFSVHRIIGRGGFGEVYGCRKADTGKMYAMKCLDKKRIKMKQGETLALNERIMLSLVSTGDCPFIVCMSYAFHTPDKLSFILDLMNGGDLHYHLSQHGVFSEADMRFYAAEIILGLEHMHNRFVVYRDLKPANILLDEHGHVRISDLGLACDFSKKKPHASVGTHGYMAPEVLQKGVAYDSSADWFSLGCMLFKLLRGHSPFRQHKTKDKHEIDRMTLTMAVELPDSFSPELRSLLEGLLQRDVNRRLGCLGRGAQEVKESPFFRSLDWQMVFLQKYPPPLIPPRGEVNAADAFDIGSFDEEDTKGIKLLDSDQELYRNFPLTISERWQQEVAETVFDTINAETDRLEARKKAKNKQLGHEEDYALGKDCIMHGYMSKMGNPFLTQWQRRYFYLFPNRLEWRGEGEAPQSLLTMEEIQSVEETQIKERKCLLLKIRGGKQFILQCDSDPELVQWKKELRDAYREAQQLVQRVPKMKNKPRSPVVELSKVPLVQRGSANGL
SENP1 FRET inh – human SENP1 catalytic domain inhibitors, primary screen, biochemical, FRET, uHTS; actives 0.21% (n = 360,000); recombinant SENP1 catalytic domain, CyPet-SUMO1-YPet FRET cleavage; inhibition, % at 10 µM; Sentrin-specific protease 1 (Homo sapiens), Q9P0U3;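 active = inhibition at least 30% at 10 µM, raw YFP signal under a set limit, fluorescence ratio 0.5 to 1.5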;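 also: 0% = enzyme with DMSO and 100% = no enzyme wells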
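Assay system: hSENP1 catalytic domain, recombinant. Amount: SENP1 enzyme, 20 pM final. Schedule: 50 min reaction, RT, dark. Technique: FRET, CFP and YFP emission. Control set: no-enzyme wells low, DMSO-plus-enzyme wells high control.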
B2AR ag – beta2AR agonists driving receptor internalization, primary screen, cell-based, FAP fluorogen, flow cytometry. Beta-2 adrenergic receptor (Homo sapiens), P07550. Am2.2-beta2AR cells. response, % (concentration not given with the values). actives 0.43% (n = 340,000);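 active = response above a set limit, near 3 SD of response in nonfluorescent compounds, cut at about 42% in these data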
NadD inh – inhibitors of S. aureus NadD, primary screen, biochemical, colorimetric, uHTS | inhibition, % at 20 µM | actives 0.78% (n = 360,000) | Nicotinate-nucleotide adenylyltransferase NadD (Staphylococcus aureus N315) | purified NadD enzyme, colorimetric absorbance read-out; in the data active = inhibition above about 26%
GRK2 CP1 – GRK2 aptamer-displacing inhibitors, retest, confirmation, biochemical, cherry pick 1, bead flow cytometry | shares compounds with GRK2 aptamer HTS | bead-bound GRK2, FAM-aptamer displacement | aptamer displacement, % at 10 µM | actives 4% (n = 2,000);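 active = aptamer displacement above 40%, near three times the noise of non-fluorescent compounds, on plates passing quality checks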;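 also: negative values mostly reflect intrinsic compound fluorescence rather than true enhancement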
Aptamer quench 1 – counter-screen for GRK2 aptamer inhibitors: fluorescent aptamer quenchers. shares compounds with GRK2 aptamer HTS. AID 504521. 110 tested, under 10 active. Fluorescent RNA aptamer beads, quenching, flow cytometry; active compounds read high. fluorescence change (kMESF span), kMESF (concentration not given with the values);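 active = compounds whose bead fluorescence drops by more than 37 kMESF across the dose range, marking them as dye quenchers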
Aptamer quench SP – aptamer fluorescence quenching in GRK2 counter-screen; shares compounds with GRK2 aptamer HTS; Carboxyfluorescein RNA aptamer on beads, flow cytometry quenching; active compounds read low; fluorescence response (% of DMSO), % at 10 µM; 2,000 tested, under 10 active; AID 504580;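 active = compounds that quench the bead-bound fluorescent RNA probe, cutting fluorescence to under half of the solvent control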;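 also: counterscreen run without GRK2 so only probe quenching by compound is measured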
GRK2 confirm 2 – GRK2 aptamer-displacing inhibitors, hit retest, confirmation, biochemical, cherry pick 2, bead flow cytometry; shares compounds with GRK2 aptamer HTS; bead-bound GRK2, FAM-aptamer displacement; inhibition of aptamer binding, % at 10 µM; 360 tested, under 10 active;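 active = inhibition of aptamer binding above 40%, about triple the noise seen with nonglowing compounds, on plates passing quality control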;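 also: negative values mostly come from compounds that fluoresce themselves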
FAM quench SP – quenches fluorescent RNA aptamer, GRK2 hit artifact | shares compounds with GRK2 aptamer HTS | fluorescence response vs DMSO, % at 10 µM | 360 tested, under 10 active | carboxyfluorescein RNA aptamer beads, flow cytometry quenching; active compounds read low;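 active = response vs DMSO under 50%, meaning signal dropped by over half, treated as fluorescence quencher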;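 also: labelled aptamer on streptavidin beads without GRK2 as a quench counter-screen; 100% = bead fluorescence of DMSO wells and lower means quenching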
Starred values were filed as active, the others as inactive; x = no result shown; ! = a repeat was not active.

SMILES	ABHD5-PLIN5 inh	GRK2 aptamer HTS	SENP1 FRET inh	B2AR ag	NadD inh	GRK2 CP1	Aptamer quench SP	others
CNc1nc(N)c(C(=O)C23CC4CC(CC(C4)C2)C3)s1	-5	1	-1	1	-2	x	x
C=CCn1c(=O)c2ccccc2n2c(=S)[nH]nc12	-1	98*	-1	-10	0	-4	98
O=C1CC2(CCCC2)C(=O)N1c1ccc(S(=O)(=O)NCC2CC2)cc1Cl	-6	1	-1	-10	-4	x	x
O=C(CCCn1c(=S)[nH]c2ccccc2c1=O)N1CCN(c2cccc(Cl)c2)CC1	-4	0	3	1	25	-3	93
CCOc1ccc2ccccc2c1C(=O)NCC(c1ccc(N(C)C)cc1)N(C)C (centres undefined)	3	0	0	4	-13	x	x
COC(=O)c1cc(Cl)nc2ccccc12	7	87*	-2	2	-1	3	95
Cc1ccc(/C=C2\SC(=S)N(C3CCS(=O)(=O)C3)C2=O)o1 (centres undefined)	2	43*	-60	1	10	7	104
CN(C)c1nc(N(C)C)nc(N(C#N)CN2C(=O)c3ccccc3S2(=O)=O)n1	3	1	1	3	-6	x	x
CN(C)C(=O)c1cn(N(C)c2ncc(C(F)(F)F)cc2Cl)c(=O)c2ccccc12	1	0	3	15	6	x	x
CCN(CC)S(=O)(=O)c1ccc(N2CCOCC2)c(NC(=O)CC23CC4CC(CC(Br)(C4)C2)C3)c1	3	100*	-1	-1	-4	x	x	GRK2 confirm 2=0;FAM quench SP=96
Cc1ccccc1C(=O)NCCc1nnc(SCC(=O)Nc2nc(-c3ccccc3)cs2)n1C	-4	55*	0	0	6	-2	96
CCCCCC(=O)Nc1cccc(C2=NOC3(C2)C[C@H](C(N)=O)N(C(=O)COc2ccc(Cl)cc2)C3)c1 (some centres undefined)	0	1	1	-5	5	x	x	GRK2 confirm 2=11;FAM quench SP=98
COC(CNC(=O)CN1CCN(Cc2ccc(F)cc2Cl)C1=O)OC	-2	17	1	-6	-2	-3	96
CCCCCC1=CCC/C1=N\NC(=O)c1ccc2c(c1)OCO2	-3	2	1	-1	-5	x	x
Cc1ccccc1NS(=O)(=O)c1cc(C(=O)Nc2cccc(N(C)S(C)(=O)=O)c2)ccc1C	3	16	2	-11	-1	-1	101
COc1ccc(C(=O)Nc2c(O)ccc3ccccc23)cc1	-7	98*	-4	3	10	-3	95
CN(CC(=O)Nc1cccc(F)c1)C(=O)CCc1nc2sc3c(c2c(=O)[nH]1)CCCC3	-4	11	-15	2	9	1	98
NC(=O)CSc1nnc(-c2ccc(S(=O)(=O)N3CCCC3)cc2)o1	-1	45*	-1	-2	4	-1	81
CC(C)(C)n1cnc2cc(NCc3ccc(Br)cc3)ccc21	6	0	0	-5	-11	-5	96
COc1ccc(S(=O)(=O)Nc2cccc3c2O[C@H](CN(C)C(=O)NC(C)C)[C@@H](C)CN([C@H](C)CO)C3=O)cc1	-5	2	1	2	6	x	x
CC(Sc1nnc(-c2cccs2)n1-c1ccccc1)C(=O)NCc1ccco1 (centres undefined)	5	0	1	15	-4	x	x
O=C(N/N=C/c1cccs1)c1ccc2ccccc2c1	-5	0	3	6	-2	x	x
Cc1ccc(OCc2cc(C(=O)N3CCN(c4ccccc4)CC3)no2)cc1C	-2	0	0	5	-5	x	x
Cc1cc2ccccc2n1CCNC(=O)c1ccccc1	-5	100*	-40	-2	3	29	102	Aptamer quench 1=-1.8
COc1ccc(C2=NO[C@@H]3C(=O)N(c4ccc5c(c4)OCCO5)C(=O)[C@H]23)cc1OC	-6	0	-1	-3	4	x	x	GRK2 confirm 2=18;FAM quench SP=104
SMILES	ABHD5-PLIN5 inh	GRK2 aptamer HTS	SENP1 FRET inh	B2AR ag	NadD inh	GRK2 CP1	Aptamer quench SP	others
Cc1cc2c(cc1C)NC(CC(=O)NCc1ccccc1)C(=O)N2 (centres undefined)	-12	0	-56	1	1	x	x
COC(=O)c1cccc(C23CC4(C2)[C@H](CN(CC2CCCCC2)[C@@H]4c2ccccc2)C3c2ccccc2)c1 (some centres undefined)	-6	85*	-21	1	12	-8	100
CNc1ccc(-c2ccccc2CO)cn1	2	x	0	x	-6	x	x
COc1cccc(NC(=O)CCCCCN2C(=O)[C@@H]3Cc4ccccc4CN3C2=O)c1	-8	0	1	-8	-6	1	94
Cc1oc(-c2ccc(Cl)cc2)nc1CN1CCCC(C(=O)NCc2ccccn2)C1 (centres undefined)	6	0	-4	-4	-4	1	93
CCCOc1ccc(OC(=O)Cc2ccc(OC)c(S(=O)(=O)N3CCOCC3)c2)cc1	5	100*	1	-7	-5	-7	100
Cc1ccc(C)c(S(=O)(=O)N2CCN(C(=O)c3ccncc3)CC2)c1	-1	0	-1	-2	-2	x	x
CN1CCc2nc3sc(C(=O)C45CC6CC(CC(C6)C4)C5)c(N)c3cc2C1	14	51*	-20	9	16	-21	93
O=C(O)c1cc(-c2ccco2)nc2ccc(Br)cc12	29*!	55*!	2	3	4	8	94

Screening results (PubChem BioAssay)
